pIC50: −log10 of the molar value. ≈ marks a conversion by molar mass, not a printed value.
Key:
[1] = biological target: T1, Cytochrome P450 1B1 (Homo sapiens, UniProt Q16678); assay: Potency index, ratio of IC50 of ANF to IC50 of compound for inhibition of human recombinant CYP1B1; settings: read-out: Ratio IC50
T1 sequence (Q16678 whole entry): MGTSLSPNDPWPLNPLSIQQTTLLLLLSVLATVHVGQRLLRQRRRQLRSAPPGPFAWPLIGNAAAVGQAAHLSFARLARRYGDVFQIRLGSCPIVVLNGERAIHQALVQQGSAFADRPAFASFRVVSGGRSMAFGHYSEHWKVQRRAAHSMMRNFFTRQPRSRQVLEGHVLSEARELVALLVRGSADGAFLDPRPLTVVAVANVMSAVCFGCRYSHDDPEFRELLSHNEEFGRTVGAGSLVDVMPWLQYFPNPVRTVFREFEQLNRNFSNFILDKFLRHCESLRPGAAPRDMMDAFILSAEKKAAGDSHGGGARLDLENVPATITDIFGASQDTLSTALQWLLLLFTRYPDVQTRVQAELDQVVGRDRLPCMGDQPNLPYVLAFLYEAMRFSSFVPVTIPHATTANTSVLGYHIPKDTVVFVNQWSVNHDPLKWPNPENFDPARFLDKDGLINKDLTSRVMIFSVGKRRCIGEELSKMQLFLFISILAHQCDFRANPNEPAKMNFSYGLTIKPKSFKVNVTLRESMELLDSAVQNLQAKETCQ

[2] = biological target: T2, Cytochrome P450 1A2 (Homo sapiens, UniProt P05177); assay: Inhibition of recombinant human CYP1A2 using 7-ethoxyresorufin as substrate after 50 mins in presence of NADP+ by EROD assay; assay type: ADME
T2 sequence (P05177 whole entry): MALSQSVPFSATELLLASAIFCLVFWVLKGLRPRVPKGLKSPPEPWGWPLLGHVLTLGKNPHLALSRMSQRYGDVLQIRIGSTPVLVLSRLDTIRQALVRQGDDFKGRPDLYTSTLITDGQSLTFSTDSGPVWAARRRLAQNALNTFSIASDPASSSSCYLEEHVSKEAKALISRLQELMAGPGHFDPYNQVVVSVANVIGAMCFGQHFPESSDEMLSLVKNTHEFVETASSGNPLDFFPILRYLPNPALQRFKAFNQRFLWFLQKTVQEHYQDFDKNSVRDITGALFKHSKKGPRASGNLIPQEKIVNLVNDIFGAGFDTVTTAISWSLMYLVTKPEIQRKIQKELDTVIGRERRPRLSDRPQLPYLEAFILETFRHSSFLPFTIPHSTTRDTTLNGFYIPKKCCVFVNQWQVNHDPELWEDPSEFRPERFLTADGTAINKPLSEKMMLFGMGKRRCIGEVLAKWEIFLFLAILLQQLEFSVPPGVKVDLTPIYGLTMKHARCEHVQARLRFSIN
Procedure, shortened: (§1)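 Recombinant human CYP1 Supersomes co-expressing P450 reductase; 20 fmol CYP1B1, 10 fmol CYP1A1 or 60 fmol CYP1A2 per well. Incubated at 37 °C (1B1 35 min, 1A1 15 min, 1A2 50 min).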

[3] = biological target: T1, Cytochrome P450 1B1; assay: Inhibition of recombinant human CYP1B1 using 7-ethoxyresorufin as substrate after 35 mins in presence of NADP+ by EROD assay; procedure, shortened: as §1
[4] = biological target: T3, Cytochrome P450 1A1 (Homo sapiens, UniProt P04798); assay: Inhibition of recombinant human CYP1A1 using 7-ethoxyresorufin as substrate after 15 mins in presence of NADP+ by EROD assay; assay type: ADME
T3 sequence (P04798 whole entry): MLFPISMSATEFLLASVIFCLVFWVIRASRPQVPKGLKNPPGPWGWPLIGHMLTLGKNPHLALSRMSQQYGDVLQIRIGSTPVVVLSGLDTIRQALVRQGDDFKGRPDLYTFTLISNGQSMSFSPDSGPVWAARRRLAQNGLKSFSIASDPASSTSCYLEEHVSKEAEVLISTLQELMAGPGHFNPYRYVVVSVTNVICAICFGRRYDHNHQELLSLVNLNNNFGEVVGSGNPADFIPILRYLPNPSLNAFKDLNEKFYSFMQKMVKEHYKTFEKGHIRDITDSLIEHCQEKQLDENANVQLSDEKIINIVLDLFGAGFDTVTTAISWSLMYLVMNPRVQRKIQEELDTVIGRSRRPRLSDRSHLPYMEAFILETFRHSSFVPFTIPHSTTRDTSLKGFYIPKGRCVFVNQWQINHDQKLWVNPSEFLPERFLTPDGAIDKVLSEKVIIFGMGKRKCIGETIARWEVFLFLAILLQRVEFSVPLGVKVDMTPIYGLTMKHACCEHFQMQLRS
Procedure, shortened: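 Recombinant human CYP1 Supersomes co-expressing P450 reductase; 20 fmol CYP1B1, 10 fmol CYP1A1 or 60 fmol CYP1A2 per well. Incubated at 37 °C (1B1 35 min, 1A1 15 min, 1A2 50 min). Stopped with cold methanol; fluorescence read at 544/590 nm; triplicates.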

[5] = organism: Homo sapiens; assay: Selectivity index, ratio of IC50 for recombinant human CYP1A2 to IC50 for recombinant human CYP1B1
[6] = organism: Homo sapiens; assay: Selectivity index, ratio of IC50 for recombinant human CYP1A1 to IC50 for recombinant human CYP1B1
[7] = Water solubility of compound by HPLC analysis; assay type: physicochemical
Procedure, shortened: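 Compound stocks at 5 mg/mL in DCM/MeOH were diluted in MeOH to 125–2000 µg/mL (500–5000 µg/mL for the salt form) and run on C18 HPLC with detection at 360 nm for calibration. A 10 µL injection of supersaturated aqueous solution, diluted if needed, was then analysed. Solubility was calculated from the linear regression.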

pIC50 [2] | pIC50 [3] | pIC50 [4] | Ratio IC50 [5] | Ratio IC50 [6] | solubility [7] | Structure (SMILES) | selectivity ratio [1]
6.13 | 8.96 | 8.10 | 674 | 7.3 | – | COc1ccc(OC)c2c1c(OC)cc1c(=O)cc(-c3cncc(Br)c3)oc12 | 5
< 6.00 | 10.15 | 7.77 | > 14300 | 240 | < 5 µg/mL | COc1ccc(OC)c2c1c(OC)cc1c(=O)cc(-c3ccc(F)cn3)oc12 | 84
6.79 | 8.89 | 8.16 | 124 | 5.3 | – | COc1ccc(OC)c2c1c(OC)cc1c(=O)cc(-c3cncc(C)c3)oc12 | 5
6.97 | 9.01 | 7.51 | 110 | 31.4 | 311 µg/mL (≈ 822 µM) | COc1ccc(OC)c2c1c(OC)cc1c(=O)cc(-c3ccc(N)nc3)oc12 | –
6.29 | 9.03 | 7.41 | 557 | 41.8 | – | COc1ccc(OC)c2c1c(OC)cc1c(=O)cc(-c3ccnc(F)c3)oc12 | –
< 6.00 | 8.11 | 6.49 | > 130 | 41.9 | – | COc1ccc(OC)c2c1c(OC)cc1c(=O)cc(-c3cccc(O)n3)oc12 | –
< 6.00 | 9.08 | 8.00 | > 1190 | 11.8 | – | COc1ccc(OC)c2c1c(OC)cc1c(=O)cc(-c3cc(Cl)ccn3)oc12 | –
7.53 | 8.59 | 8.51 | 11.2 | 1.2 | – | COc1ccc(OC)c2c1c(OC)cc1c(=O)cc(-c3cscn3)oc12 | –
6.21 | 8.89 | 7.41 | 479 | 29.9 | – | COc1ccc(OC)c2c1c(OC)cc1c(=O)cc(-c3ccc(Br)cn3)oc12 | –
6.85 | 9.01 | 7.75 | 144 | 18.1 | – | COc1ccc(OC)c2c1c(OC)cc1c(=O)cc(-c3cncc(F)c3)oc12 | 5
6.83 | 8.92 | 7.70 | 124 | 16.6 | – | COc1ccc(OC)c2c1c(OC)cc1c(=O)cc(-c3cccc(C)n3)oc12 | –
– | – | – | – | – | < 5 µg/mL | O=c1cc(-c2ccccc2)oc2c1ccc1ccccc12 [ALPHA-NAPHTHOFLAVONE] | –
